ChEMBL document CHEMBL2434954, “Novel 6β-acylaminomorphinans with analgesic activity” (Eur J Med Chem, 2013)
The source made the active and inactive calls.

Columns and labels:
[1] = target: T1, Delta-type opioid receptor (Mus musculus, UniProt P32300); experiment: Displacement of [125I]-BNtxA from mouse cloned delta opioid receptor expressed in CHO cells after 90 mins; assay type: cell-based
In short: (§1)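 CHO membranes stably expressing cloned mouse MOR-1, DOR-1 or KOR-1 (30-40 μg/mL protein), competition against 0.1 nM 125I-BNtxA. Incubation 90 min at 25°C in 50 mM potassium phosphate pH 7.4, with 5 mM MgSO4 for MOR-1 only. Nonspecific binding with 8 μM levallorphan. Ki from IC50. Mean ± SEM, at least three replicates.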

Mu-type opioid receptor [2] = target: T2, Mu-type opioid receptor (Mus musculus, UniProt P42866); experiment: Displacement of [125I]-BNtxA from mouse cloned mu opioid receptor expressed in CHO cells after 90 mins; assay type: cell-based; in short: as §1
[3] = target: T3, Kappa-type opioid receptor (Mus musculus, UniProt P33534); experiment: Displacement of [125I]-BNtxA from mouse cloned kappa opioid receptor expressed in CHO cells after 90 mins; assay type: cell-based; in short: as §1
Mus musculus [4] = experiment: Analgesic activity in sc dosed CD1 mouse assessed as increase in pain threshold by tail flick method; assay type: functional
In short: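 Male CD-1 mice (25-35 g), radiant heat tail-flick. Baseline 2.0-3.0 s, mean of two trials. Cumulative s.c. dosing, tested 30 min after dose, groups n=10, two independent assays. Analgesia defined quantally as doubling or more of baseline latency.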

Mus musculus [5] = experiment: Analgesic activity in sc dosed CD1 mouse assessed as increase in pain threshold by tail flick method in presence of mu opioid receptor antagonist beta-FNA; assay type: functional, organism-based
In short: (§2)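 Tail-flick test in CD1 mice (n=6 per group) given agonist 5 mg/kg s.c. alone or with antagonist s.c.: norBNI 10 mg/kg or β-FNA 40 mg/kg 24 h before, NTI 20 mg/kg 15 min before. Latency read 30 min after agonist. Two independent replications; ANOVA with Bonferroni test (p < 0.05).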

Mus musculus [6] = species: Mus musculus; experiment: Selectivity ratio of Ki for mouse cloned delta opioid receptor to Ki for mouse cloned mu opioid receptor
Mus musculus [7] = experiment: Analgesic activity in sc dosed CD1 mouse assessed as increase in pain threshold by tail flick method in presence of kappa opioid receptor antagonist norBNI; assay type: functional, organism-based; in short: as §2
Mus musculus [8] = species: Mus musculus; experiment: Selectivity ratio of EC50 for mouse cloned kappa opioid receptor to EC50 for mouse cloned mu opioid receptor by [35S]GTPgammaS binding assay; assay type: functional
Mu-type opioid receptor [9] = target: T2, Mu-type opioid receptor; experiment: Agonist activity at mouse cloned mu opioid receptor expressed in CHO cells after 60 mins by [35S]GTPgammaS binding assay; assay type: functional, cell-based
In short: (§3)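 Membranes from transfected cells incubated with agonist 60 min at 30°C in 50 mM Tris-HCl pH 7.4, 3 mM MgCl2, 0.2 mM EGTA, 10 mM NaCl, with 0.05 nM [35S]GTPγS and GDP. Filtration on glass-fibre filters, scintillation counting. Basal binding with GDP and no drug. Mean ± SEM, three assays in triplicate.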

[10] = target: T3, Kappa-type opioid receptor; experiment: Agonist activity at mouse cloned kappa opioid receptor expressed in CHO cells after 60 mins by [35S]GTPgammaS binding assay; assay type: functional, cell-based
In short: as §3, with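 “drug. […]” for “drug.”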

[11] = target: Kappa-type opioid receptor (Mus musculus) (UniProt P33534); experiment: Agonist activity at mouse cloned kappa opioid receptor expressed in CHO cells at 100 nM after 60 mins by [35S]GTPgammaS binding assay relative to U50488H; assay type: functional, cell-based
In short: as §3, with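 “drug. […]” for “drug.”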

[12] = target: Delta-type opioid receptor (Mus musculus) (UniProt P32300); experiment: Agonist activity at mouse cloned delta opioid receptor expressed in CHO cells after 60 mins by [35S]GTPgammaS binding assay relative to DPDPE; assay type: functional, cell-based
In short: as §3, with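 “drug. […]” for “drug.”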

[13] = target: T1, Delta-type opioid receptor; experiment: Agonist activity at mouse cloned delta opioid receptor expressed in CHO cells after 60 mins by [35S]GTPgammaS binding assay; assay type: functional, cell-based; in short: as §3
Mus musculus [14] = experiment: Analgesic activity in sc dosed CD1 mouse assessed as increase in pain threshold by tail flick method in presence of delta opioid receptor antagonist […]; assay type: functional, organism-based; in short: as §2
Mus musculus [15] = experiment: Toxicity in CD1 mouse assessed as respiratory depression at 24 mg/kg, sc measured after 15 to 35 mins; assay type: organism-based; set-up: dose 24 mg/kg, route subcutaneous; conditions: in vivo
In short: (§4)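 Awake, freely moving adult male CD1 mice, pulse oximeter breath rate after 30 min habituation. 5-s average breath rate every 5 min. Baseline over 25 min before s.c. injection, then recorded from 15 min post-injection for 35 min. Groups n=3, saline control. Values given as percent of baseline.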

[16] = target: Mu-type opioid receptor (Mus musculus) (UniProt P42866); experiment: Agonist activity at mouse cloned mu opioid receptor expressed in CHO cells after 60 mins by [35S]GTPgammaS binding assay relative to DAMGO; assay type: functional, cell-based
In short: as §3, with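 “drug. […]” for “drug.”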

Mus musculus [17] = species: Mus musculus; experiment: Selectivity ratio of EC50 for mouse cloned delta opioid receptor to EC50 for mouse cloned mu opioid receptor by [35S]GTPgammaS binding assay; assay type: functional
Mus musculus [18] = experiment: Toxicity in CD1 mouse assessed as respiratory depression at 20 mg/kg, sc measured after 15 to 35 mins; assay type: organism-based; set-up: dose 20 mg/kg, route subcutaneous; conditions: in vivo; in short: as §4
Mus musculus [19] = species: Mus musculus; experiment: Selectivity ratio of Ki for mouse cloned kappa opioid receptor to Ki for mouse cloned mu opioid receptor

T3 sequence (P33534 whole entry): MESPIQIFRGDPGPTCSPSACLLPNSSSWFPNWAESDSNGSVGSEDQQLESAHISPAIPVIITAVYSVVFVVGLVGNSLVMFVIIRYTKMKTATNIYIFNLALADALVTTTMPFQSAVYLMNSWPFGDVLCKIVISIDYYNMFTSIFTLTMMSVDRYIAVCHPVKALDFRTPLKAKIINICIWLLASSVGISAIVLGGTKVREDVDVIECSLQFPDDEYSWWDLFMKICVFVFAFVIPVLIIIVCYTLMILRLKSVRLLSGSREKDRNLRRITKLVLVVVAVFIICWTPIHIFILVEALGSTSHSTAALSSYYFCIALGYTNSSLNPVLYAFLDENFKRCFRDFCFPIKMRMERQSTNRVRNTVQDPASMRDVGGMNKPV
T2 sequence (P42866 whole entry): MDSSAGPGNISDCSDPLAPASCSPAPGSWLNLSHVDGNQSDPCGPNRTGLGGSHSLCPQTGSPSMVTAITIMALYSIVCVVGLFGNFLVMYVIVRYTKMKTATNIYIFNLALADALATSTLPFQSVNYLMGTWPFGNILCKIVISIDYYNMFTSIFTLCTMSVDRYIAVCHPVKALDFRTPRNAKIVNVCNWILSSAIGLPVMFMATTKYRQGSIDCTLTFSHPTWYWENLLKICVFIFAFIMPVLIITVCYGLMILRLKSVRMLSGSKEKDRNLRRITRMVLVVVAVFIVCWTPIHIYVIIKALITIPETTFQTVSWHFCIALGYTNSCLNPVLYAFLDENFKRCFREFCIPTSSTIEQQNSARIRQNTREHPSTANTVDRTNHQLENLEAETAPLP
T1 sequence (P32300 whole entry): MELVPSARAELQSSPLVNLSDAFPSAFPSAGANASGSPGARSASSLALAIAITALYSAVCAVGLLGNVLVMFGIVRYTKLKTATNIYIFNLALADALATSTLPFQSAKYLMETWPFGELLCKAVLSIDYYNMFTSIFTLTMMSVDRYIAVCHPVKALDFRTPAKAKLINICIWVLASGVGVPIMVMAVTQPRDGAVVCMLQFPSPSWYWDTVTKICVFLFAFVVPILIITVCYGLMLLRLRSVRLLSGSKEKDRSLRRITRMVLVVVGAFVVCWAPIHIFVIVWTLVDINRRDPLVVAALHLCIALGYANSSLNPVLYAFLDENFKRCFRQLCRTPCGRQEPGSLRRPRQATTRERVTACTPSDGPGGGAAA
Chain of Kappa-type opioid receptor (Mus musculus) (P33534 whole entry): as the sequence (P33534 whole entry) above
Chain of Mu-type opioid receptor (Mus musculus) (P42866 whole entry): as the sequence (P42866 whole entry) above
Chain of Delta-type opioid receptor (Mus musculus) (P32300 whole entry): as the sequence (P32300 whole entry) above

| SMILES | Ki [1] | Ki (Mu-type opioid receptor [2]) | Ki [3] | ED50 (Mus musculus [4]) | other results |
| --- | --- | --- | --- | --- | --- |
| CN1CC[C@]23c4c5ccc(O)c4O[C@H]2[C@H](NC(=O)/C=C/c2ccc(Cl)cc2)C=C[C@H]3[C@H]1C5 | 9.38 nM | 0.15 nM | 1.97 nM | > 10 mg/kg |  |
| CN1CC[C@]23c4c5ccc(O)c4O[C@H]2[C@H](NC(=O)/C=C/c2ccccc2)C=C[C@H]3[C@H]1C5 | 10.3 nM | 0.1 nM | 2.9 nM | 3.13 mg/kg | Activity (Mus musculus [5]): inactive; Ratio Ki (Mus musculus [6]): 103; Activity (Mus musculus [7]): Active; Ratio EC50 (Mus musculus [8]): 25; EC50 (Mu-type opioid receptor [9]): 1.38 nM; EC50 [10]: 36.5 nM; Efficacy [11]: 106%; Efficacy [12]: 102%; EC50 [13]: 9.1 nM; Activity (Mus musculus [14]): inactive; Activity (Mus musculus [15]): Non-toxic; Efficacy [16]: 95.3%; Ratio EC50 (Mus musculus [17]): 4 |
| COc1ccc(/C=C/C(=O)N[C@@H]2C=C[C@H]3[C@H]4Cc5ccc(OC)c6c5[C@@]3(CCN4C)[C@H]2O6)cc1 | > 100 nM | 25.2 nM | > 100 nM | > 10 mg/kg |  |
| CN1CC[C@]23c4c5ccc(O)c4O[C@H]2[C@H](NC(=O)/C=C/c2cccc([N+](=O)[O-])c2)C=C[C@H]3[C@H]1C5 | 5.15 nM | 0.12 nM | 0.81 nM | > 10 mg/kg |  |
| COc1ccc2c3c1O[C@H]1[C@H](NC(=O)/C=C/c4cccc([N+](=O)[O-])c4)C=C[C@H]4[C@@H](C2)N(C)CC[C@@]341 | > 100 nM | 3.74 nM | > 100 nM | > 10 mg/kg |  |
| CN1CC[C@]23c4c5ccc(O)c4O[C@H]2[C@@H](O)C=C[C@H]3[C@H]1C5 [MORPHINE] |  |  |  | 4.96 mg/kg | Activity (Mus musculus [18]): Toxic |
| COc1ccc2c3c1O[C@H]1[C@H](NC(=O)/C=C/c4ccc(Cl)cc4)C=C[C@H]4[C@@H](C2)N(C)CC[C@@]341 | > 100 nM | 3.81 nM | > 100 nM | > 10 mg/kg |  |
| CN1CC[C@]23c4c5ccc(O)c4O[C@H]2[C@H](NC(=O)/C=C/c2ccc(C(F)(F)F)cc2)C=C[C@H]3[C@H]1C5 | 14.5 nM | 0.19 nM | 10.5 nM | > 10 mg/kg | Ratio Ki (Mus musculus [19]): 55.4 |
| COc1ccc2c3c1O[C@H]1[C@H](NC(=O)/C=C/c4ccccc4)C=C[C@H]4[C@@H](C2)N(C)CC[C@@]341 | > 100 nM | 4.73 nM | > 100 nM | > 10 mg/kg |  |
| COc1ccc2c3c1O[C@H]1[C@H](NC(=O)/C=C/c4ccc(C(F)(F)F)cc4)C=C[C@H]4[C@@H](C2)N(C)CC[C@@]341 | > 100 nM | 5.44 nM | > 100 nM | > 10 mg/kg |  |
| COc1ccc(/C=C/C(=O)N[C@@H]2C=C[C@H]3[C@H]4Cc5ccc(O)c6c5[C@@]3(CCN4C)[C@H]2O6)cc1 | 15.3 nM | 0.74 nM | 5.43 nM | > 10 mg/kg |  |
